ARFGAP1 inhibitor: rat ARFGAP1 inhibition; inhibition, % at 16.5 µM; Arfgap1-stimulated ARF1 GTP hydrolysis, GDP FP detection; 0.26% of 360,000 active;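 active = inhibition above a per-plate limit, mean inhibition of low control wells plus 3 SD, cut at about 25% in these data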;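 note: 0% = DMSO wells with enzyme and 100% = wells lacking Arfgap1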
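system = rat Arfgap1 catalytic domain, aa 1-136 | technique = FP, GDP Alexa 633 tracer displaced from anti-GDP antibody, 620/688 nm | compound = one concentration, 16.5 µM, DMSO 1.26% | medium = HEPES-based buffer, pH 7.5 | timing = compound-enzyme preincubation 20 min, reaction 120 min, detection 60 min, 25 °C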
ASAP1 inh: ASAP1 ArfGAP inhibition; Q9ULH1; ASAP1-stimulated ARF1 GTP hydrolysis, GDP FP detection; inhibition, % at 16.5 µM; 0.19% of 360,000 active; in the data active = inhibition above about 25%;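 note: 0% = vehicle with enzyme and substrate and 100% = no enzyme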
Target sequence (Q9ULH1 325-724 limits assumed): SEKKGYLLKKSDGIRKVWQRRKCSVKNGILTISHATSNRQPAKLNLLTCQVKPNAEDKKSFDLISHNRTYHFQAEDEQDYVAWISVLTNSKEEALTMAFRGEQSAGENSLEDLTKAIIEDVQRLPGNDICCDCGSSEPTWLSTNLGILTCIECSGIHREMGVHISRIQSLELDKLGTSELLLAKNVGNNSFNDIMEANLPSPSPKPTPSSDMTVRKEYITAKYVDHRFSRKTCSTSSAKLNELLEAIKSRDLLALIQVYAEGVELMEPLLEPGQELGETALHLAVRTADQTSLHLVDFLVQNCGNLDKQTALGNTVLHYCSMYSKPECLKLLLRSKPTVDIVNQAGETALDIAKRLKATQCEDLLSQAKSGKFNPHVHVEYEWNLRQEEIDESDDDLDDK
C2C12 statin: protects C2C12 myotubes from simvastatin toxicity. ATP luminescence, 48 h; scaled: DMSO 0, geranylgeraniol control 100. rescue of ATP level, % at 7.49 µM. 0.78% of 330,000 active. AID 602340;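 active = mean ATP rescue above about 67%, or every replicate alone reaching that limit, limit read from the data, passing the limit was not always enough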;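 note: myotubes were challenged with 10 µM simvastatin during compound exposure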
APOBEC3A inh: human APOBEC3A DNA deaminase inhibition | P31941 | recombinant A3A, FAM/TAMRA ssDNA deamination fluorescence | inhibition, % at 20 µM | 0.41% of 330,000 active | AID 493011;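 active = at least 40% inhibition at 20 µM here, with at most 30% in a related deaminase screen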;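 note: plate controls were A3A with DMSO for no effect and wells lacking A3A enzyme for full effect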
Target sequence (P31941 whole entry, looked up): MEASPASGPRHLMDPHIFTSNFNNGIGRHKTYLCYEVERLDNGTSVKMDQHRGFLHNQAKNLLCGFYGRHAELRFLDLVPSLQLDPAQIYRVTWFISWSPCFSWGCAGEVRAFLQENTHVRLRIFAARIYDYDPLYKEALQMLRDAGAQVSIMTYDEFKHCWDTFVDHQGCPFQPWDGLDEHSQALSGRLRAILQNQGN
Mot1-301 SUMO: inhibitors of SUMOylation pathway: yeast Mot1-301 growth rescue. growth rescue, % at 18.8 µM. 1% of 320,000 active. S. cerevisiae Mot1-301 growth rescue, ATP luminescence, 38.5C; percent above DMSO median, 100 means doubled;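 active = every valid replicate shows activation above 250% relative to neutral control wells; inactive = the rest, any valid replicate at or below 250%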;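 note: OY570 slx delta 5 strain wells were the positive control but not used for scaling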
A3G deaminase: inhibitors of human APOBEC3G DNA deaminase; recombinant A3G, ssDNA deamination FAM/TAMRA fluorescence; Q9HC16; AID 493012; 0.28% of 330,000 active; inhibition, % at 20 µM;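 active = inhibition of at least 40% at 20 µM, with no more than 30% in the related APOBEC3A deaminase screen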;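 note: plate controls were DMSO wells with A3G for no effect and wells lacking A3G enzyme for full effect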
A3A conf: APOBEC3A (human) deaminase inhibition, confirmed. AID 493151. 63% of 1,400 active. recombinant A3A, ssDNA deaminase UDG fluorescence assay. shares compounds with APOBEC3A inh. inhibition, % at 20 µM;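 active = inhibition reaching a set limit, 80% of the first screen's cutoff, at 20 µM in any replicate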;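 note: plate controls were DMSO wells with A3A for no effect and wells lacking A3A enzyme for full effect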
UDG ctr A3A: counter-screen for APOBEC3A inhibitors: UDG; AID 504714; 1,000 tested, under 10 active; UDG counterscreen, FAM/TAMRA uracil oligo fluorescence; shares compounds with APOBEC3A inh; inhibition, % at 20 µM; call rule not given here
* hit, by the source's call. Shown are actives, neighbours in structure and some others; about 2.1% of the full set was active somewhere.

Results for Cc1ccc2nc(C)c3c(c2c1)COC3 ?
ARFGAP1 inhibitor: 21.0; ASAP1 inh: 5.6; APOBEC3A inh: 62.2*; Mot1-301 SUMO: 44.3; A3G deaminase: -5.0; A3A conf: -0.5; UDG ctr A3A: 4.0

Results for COCC(=O)N(C)C[C@@H]1Oc2ncc(C#Cc3ccccc3)cc2C(=O)N([C@@H](C)CO)C[C@@H]1C ?
C2C12 statin: -11.3

What do the screens show for `O=C(COc1ccc(Cl)cc1Cl)NCCN1CCCCC1`?
ARFGAP1 inhibitor: -19.9; ASAP1 inh: -2.3; C2C12 statin: 6.6

Results for CC(=O)Nc1ccc2c(c1)C(=O)N(C)[C@@H]1CC[C@H](CC(=O)NCC3CC3)O[C@H]1CO2 ?
C2C12 statin: -0.7

What do the screens show for `O=C(Cc1noc2ccccc12)Nc1ccc2ccccc2c1`?
ARFGAP1 inhibitor: -10.8; ASAP1 inh: -6.7; C2C12 statin: -3.5; APOBEC3A inh: 46.8*; Mot1-301 SUMO: 13.2; A3G deaminase: -3.8; A3A conf: -33.4; UDG ctr A3A: 8.0

How did CCN(CC(=O)NCC(=O)Nc1ccc(Br)cc1C)Cc1ccccc1 do in these assays?
ARFGAP1 inhibitor: 3.4; ASAP1 inh: 2.8; C2C12 statin: 12.9; APOBEC3A inh: 40.1*; Mot1-301 SUMO: -6.9; A3G deaminase: -7.5; A3A conf: 8.0; UDG ctr A3A: 5.0

Results for COCC#Cc1ccc([C@H]2[C@@H](CO)N3CCCCN(C(=O)Nc4cc(F)ccc4F)C[C@@H]23)cc1 ?
C2C12 statin: 8.6

Results for CCOc1ccc(C=NNc2ccc(S(=O)(=O)Nc3ccccc3C(=O)O)cc2[N+](=O)[O-])cc1 ?
C2C12 statin: 3.8; APOBEC3A inh: 0.3; Mot1-301 SUMO: -7.3; A3G deaminase: -0.2

What do the screens show for `COc1ccc(NC(=O)N(C)C[C@@H]2Oc3c(NC(=O)Nc4ccc5c(c4)OCO5)cccc3C(=O)N([C@H](C)CO)C[C@@H]2C)cc1`?
C2C12 statin: 3.4

How did C[C@H](CO)N1C[C@H](C)[C@H](CN(C)Cc2ccc(C(=O)Nc3ccccc3N)cc2)Oc2ccc(NS(=O)(=O)c3ccc(Cl)cc3)cc2C1=O do in these assays?
C2C12 statin: 58.7

What do the screens show for `Cc1ccccc1N1CCN(C2CCCN(C(=O)CCC(F)(F)F)C2)CC1` (centres undefined)?
ARFGAP1 inhibitor: 0.6; ASAP1 inh: 9.4; C2C12 statin: 4.5; APOBEC3A inh: -2.1; Mot1-301 SUMO: -1.6; A3G deaminase: -9.4

How did C[N+](C)(C)C/C=C1/COCO1 do in these assays?
ARFGAP1 inhibitor: 0.1; ASAP1 inh: 5.0; APOBEC3A inh: 48.4*; Mot1-301 SUMO: -7.3; A3G deaminase: 17.9; A3A conf: 75.7*; UDG ctr A3A: 4.1

How did N/C(=N\OC(=O)Cc1ccc([N+](=O)[O-])cc1)c1ccc([N+](=O)[O-])cc1 do in these assays?
ARFGAP1 inhibitor: -1.5; ASAP1 inh: 2.6; C2C12 statin: -0.5; APOBEC3A inh: 53.4*; Mot1-301 SUMO: 4.2; A3G deaminase: -6.9; A3A conf: -3.7; UDG ctr A3A: -1.7

Results for CCN1C(=NCCc2c[nH]c3ccccc23)N[C@@H](c2ccccc2)[C@H](C(=O)OC)[C@H]1C ?
ARFGAP1 inhibitor: -2.0; ASAP1 inh: 6.1; C2C12 statin: 0.1; APOBEC3A inh: 51.0*; Mot1-301 SUMO: 93.0; A3G deaminase: 4.5; A3A conf: 45.0*; UDG ctr A3A: -1.8

Results for CCCNC(=O)C[C@@H]1CC[C@H]2[C@@H](COC[C@@H](O)CN2C(=O)c2ccccn2)O1 ?
C2C12 statin: 0.2

What do the screens show for `O=C(C[C@@H]1CC[C@H]2[C@@H](COC[C@@H](O)CN2Cc2ccc(Cl)cc2)O1)Nc1nccs1`?
C2C12 statin: 38.2

What do the screens show for `O=C(c1ccc(COc2ccc3ccccc3c2)o1)N1N=C(C(F)F)CC1(O)C(F)F` (centres undefined)?
APOBEC3A inh: -2.4; Mot1-301 SUMO: 0.9; A3G deaminase: -8.0

How did O=C(CC1(O)C(=O)Nc2ccccc21)c1ccc2c(c1)OCO2 (centres undefined) do in these assays?
ARFGAP1 inhibitor: 7.5; ASAP1 inh: -20.6; C2C12 statin: 9.5; APOBEC3A inh: 78.7*; Mot1-301 SUMO: 0.4; A3G deaminase: -1.8; A3A conf: 3.7; UDG ctr A3A: -0.3

Results for N#CC1(NC(=O)COc2ccc(S(=O)(=O)N3CCCC3)cc2[N+](=O)[O-])CCCCC1 ?
ARFGAP1 inhibitor: 8.8; ASAP1 inh: 13.4; APOBEC3A inh: 51.2*; Mot1-301 SUMO: -1.4; A3G deaminase: 5.1; A3A conf: -0.6

Results for CC1(C)Oc2ccc3ccc(=O)oc3c2C(/C=N/O)=C1Cl ?
ARFGAP1 inhibitor: 13.3; ASAP1 inh: 4.0; C2C12 statin: -7.9; APOBEC3A inh: 66.9*; Mot1-301 SUMO: 19.4; A3G deaminase: 7.6; A3A conf: 53.8*; UDG ctr A3A: -2.0

How did Cc1cc(C(=O)N/N=C/c2cc(Br)c(Br)o2)n[nH]1 do in these assays?
ARFGAP1 inhibitor: 1.7; ASAP1 inh: -3.2; C2C12 statin: 9.0; APOBEC3A inh: 58.0*; Mot1-301 SUMO: 2.3; A3G deaminase: 15.6; A3A conf: 36.6*; UDG ctr A3A: -0.2

How did COCC#Cc1cnc2c(c1)C(=O)N([C@H](C)CO)C[C@@H](C)[C@H](CN(C)C(=O)c1cccnc1)O2 do in these assays?
C2C12 statin: -0.3

What do the screens show for `COCC(=O)Nc1ccc2c(c1)C(=O)N(C)C[C@H](OC)[C@H](C)CN(Cc1cccc(F)c1)[C@@H](C)CO2`?
C2C12 statin: 2.7

Results for COc1cc(/C=C2\NC(=S)N(C)C2=O)ccc1OCc1ccccc1F ?
ARFGAP1 inhibitor: 3.6; ASAP1 inh: 0.1; C2C12 statin: 1.1; APOBEC3A inh: -0.4; Mot1-301 SUMO: 16.8; A3G deaminase: 2.7

How did CCOC(=O)NC(=O)CN1C(=O)NC(C)(c2ccccc2)C1=O (centres undefined) do in these assays?
ARFGAP1 inhibitor: 10.9; ASAP1 inh: 13.2; APOBEC3A inh: 71.8*; Mot1-301 SUMO: 20.4; A3G deaminase: -8.7; A3A conf: -6.7; UDG ctr A3A: -0.5
